From ChEMBL document CHEMBL3244174, “Synthesis and biological activity of some new furan quaternary salts” (J Med Chem, 1977)

What was measured:
Candida albicans = assay: Antifungal activity against Candida albicans SKF 2270 assessed as growth inhibition by agar dilution method; type: functional
Cryptococcus neoformans = assay: Antifungal activity against Cryptococcus neoformans 103 assessed as growth inhibition by agar dilution method; type: functional
[1] = tested on: Trichophyton mentagrophytes; assay: Antifungal activity against Trichophyton mentagrophytes A-280 USPHS assessed as growth inhibition by agar dilution method; type: functional
Trichophyton rubrum = assay: Antifungal activity against Trichophyton rubrum 252 CSTM assessed as growth inhibition by agar dilution method; type: functional
Microsporum canis = assay: Antifungal activity against Microsporum canis VM-200 USPHS assessed as growth inhibition by agar dilution method; type: functional
Nannizzia gypsea = assay: Antifungal activity against Microsporum gypseum 153 CSTM assessed as growth inhibition by agar dilution method; type: functional
Histoplasma capsulatum = assay: Antifungal activity against Histoplasma capsulatum RNSH Hi-70 1/2 assessed as growth inhibition by agar dilution method; type: functional
Staphylococcus aureus = assay: Antibacterial activity against Staphylococcus aureus ATCC 6538 assessed as growth inhibition after 24 hrs by dilution tube method; type: functional; details: ATCC 6538, 24 h
Summary of the method: (§1)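 Broth tube dilution in Tryptone Soya Broth, duplicate tubes at each concentration. MIC (μg/ml) was the highest dilution preventing visible growth. Nitrofurantoin run under the same conditions.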

Enterococcus faecalis = assay: Antibacterial activity against Streptococcus faecalis ATCC 10541 assessed as growth inhibition after 24 hrs by dilution tube method; type: functional; details: ATCC 10541, 24 h; summary of the method: as §1
Pseudomonas aeruginosa = assay: Antibacterial activity against Pseudomonas aeruginosa ATCC 10145 assessed as growth inhibition after 24 hrs by dilution tube method; type: functional; details: ATCC 10145, 24 h; summary of the method: as §1
Klebsiella pneumoniae = assay: Antibacterial activity against Klebsiella pneumoniae ATCC 10031 assessed as growth inhibition after 24 hrs by dilution tube method; type: functional; details: ATCC 10031, 24 h; summary of the method: as §1
Salmonella typhi = assay: Antibacterial activity against Salmonella typhi 115 assessed as growth inhibition after 24 hrs by dilution tube method; type: functional, Salmonella enterica subsp. enterica serovar Typhi; details: Salmonella enterica, 115, 24 h
Summary of the method: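 Dilution tube method in Tryptone Soya Broth; MIC (μg/ml) taken as highest dilution preventing visible growth; duplicates at every concentration; nitrofurantoin reference run under same conditions.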

[2] = tested on: Agrobacterium tumefaciens; assay: Antibacterial activity against Agrobacterium tumefaciens NRRL B-36 assessed as growth inhibition after 24 hrs by dilution tube method; type: functional; details: NRRL B-36, 24 h; summary of the method: as §1
Escherichia coli = assay: Antibacterial activity against Escherichia coli 114 assessed as growth inhibition after 24 hrs by dilution tube method; type: functional; details: Escherichia coli, 114, 24 h; summary of the method: as §1
[3] = tested on: Mycobacterium tuberculosis; assay: Antibacterial activity against Mycobacterium tuberculosis H37Rv assessed as growth inhibition by serial dilution method; type: functional
Summary of the method: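 M. tuberculosis H37Rv maintained on Lowenstein–Jensen medium; tested in Youman's medium by serial dilution.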

SMILES | MIC (Candida albicans) [µg/mL] | MIC (Cryptococcus neoformans) [µg/mL] | MIC [1] [µg/mL] | MIC (Trichophyton rubrum) [µg/mL] | MIC (Microsporum canis) [µg/mL] | MIC (Nannizzia gypsea) [µg/mL] | MIC (Histoplasma capsulatum) [µg/mL] | MIC (Staphylococcus aureus) [µg/mL] | MIC (Enterococcus faecalis) [µg/mL] | MIC (Pseudomonas aeruginosa) [µg/mL] | MIC (Klebsiella pneumoniae) [µg/mL] | MIC (Salmonella typhi) [µg/mL] | MIC [2] [µg/mL] | MIC (Escherichia coli) [µg/mL] | MIC [3] [µg/mL]
Cc1ccc(C[N+](C)(C)CCCCOc2cc(C)c(Cl)cc2C(C)C)o1.[Br-] | 50 | 25 | 50 | > 200 | 25 | > 200 | 100 | 25 | 25 | 5 | 5 | 100 | 50 | > 200 | 10
C[N+](C)(CCCCCOc1c(Br)cc(Br)cc1Br)Cc1ccc([N+](=O)[O-])o1.[Br-] | > 200 | 25 | > 200 | > 200 | > 200 | > 200 | > 200 | 25 | 25 | 7.5 | 5 | > 200 | 25 | > 200 | 7.5
Cc1ccc(C[N+](C)(C)CCOc2c(Br)cc(Br)cc2Br)o1.[Br-] | > 200 | 50 | > 200 | > 200 | > 200 | > 200 | > 200 | 50 | 50 | 25 | 50 | > 200 | 100 | > 200 | 25
Cc1cc(OCCCCCCCCCCCCCC[N+](C)(C)Cc2ccc(Br)o2)c(C(C)C)cc1Cl.Cc1ccc(S(=O)(=O)[O-])cc1 | > 200 | > 200 | > 200 | > 200 | > 200 | > 200 | > 200 | > 200 | > 200 | 200 | 200 | > 200 | > 200 | > 200 | > 200
Cc1cc(OCCC[N+](C)(C)Cc2ccc([N+](=O)[O-])o2)c(C(C)C)cc1Cl.[Br-] | > 200 | > 200 | > 200 | > 200 | > 200 | > 200 | > 200 | 25 | 25 | 2 | 5 | 100 | 25 | > 200 | > 200
C[N+](C)(CCOc1ccc(Cl)cc1Cl)Cc1ccc([N+](=O)[O-])o1.[Br-] | > 200 | > 200 | > 200 | > 200 | > 200 | > 200 | > 200 | 200 | > 200 | 100 | 100 | > 200 | > 200 | > 200 | > 200
C[N+](C)(CCCCCCCCOc1c(Br)cc(Br)cc1Br)Cc1ccc([N+](=O)[O-])o1.[Br-] | > 200 | 4 | > 200 | > 200 | > 200 | > 200 | > 200 | 4 | 4 | 2 | 2 | > 200 | 10 | > 200 | 7.5
Cc1cc(OCCCCCCC[N+](C)(C)Cc2ccc([N+](=O)[O-])o2)c(C(C)C)cc1Cl.[Br-] | > 200 | 4 | > 200 | > 200 | > 200 | > 200 | > 200 | 4 | 3 | 2 | 3 | > 200 | 7.5 | > 200 | 5
Cc1cc(OCCCCCCCCCCCC[N+](C)(C)Cc2ccc(Br)o2)c(C(C)C)cc1Cl.Cc1ccc(S(=O)(=O)[O-])cc1 | > 200 | > 200 | > 200 | > 200 | > 200 | > 200 | > 200 | 200 | > 200 | 50 | 200 | > 200 | > 200 | > 200 | 200
C[N+](C)(CCCCOc1c(Br)cc(Br)cc1Br)Cc1ccc([N+](=O)[O-])o1.[Br-] | > 200 | 50 | > 200 | > 200 | > 200 | > 200 | 50 | 25 | 50 | 8 | 10 | > 200 | 50 | > 200 | 25
C[N+](C)(CCOc1ccc(Cl)cc1Cl)Cc1ccc(Br)o1.[Br-] | > 200 | > 200 | > 200 | > 200 | > 200 | > 200 | > 200 | 100 | > 200 | 50 | 100 | > 200 | > 200 | > 200 | > 200
C[N+](C)(CCCCCCCOc1c(Br)cc(Br)cc1Br)Cc1ccc([N+](=O)[O-])o1.[Br-] | > 200 | 5 | > 200 | > 200 | > 200 | > 200 | > 200 | 7.5 | 7.5 | 3 | 5 | > 200 | 25 | > 200 | 10
C[N+](C)(CCCCCCCCOc1c(Br)cc(Br)cc1Br)Cc1ccc(Br)o1.[Br-] | > 200 | 4 | > 200 | > 200 | > 200 | > 200 | > 200 | 3 | 4 | 2 | 4 | > 200 | 7.5 | > 200 | 50
